From PubChem BioAssay
KCC2 mod: KCC2 (human) Cl- transport modulation. KCC2 cells, thallium flux FluoZin-2 fluorescence. Q9H2X9. 190,000 compounds, 2.2% hits. B-score of Tl+ flux slope (higher = more flux/activation; lower = inhibition) at 10 µM;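 active = thallium flux slope and its plate-corrected score both differing from the plate sample mean at a set confidence after two filtering rounds, in either direction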;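 note: slope of fluorescence scaled to starting intensity during 10 to 20 s after thallium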
Target sequence (Q9H2X9 whole entry, looked up): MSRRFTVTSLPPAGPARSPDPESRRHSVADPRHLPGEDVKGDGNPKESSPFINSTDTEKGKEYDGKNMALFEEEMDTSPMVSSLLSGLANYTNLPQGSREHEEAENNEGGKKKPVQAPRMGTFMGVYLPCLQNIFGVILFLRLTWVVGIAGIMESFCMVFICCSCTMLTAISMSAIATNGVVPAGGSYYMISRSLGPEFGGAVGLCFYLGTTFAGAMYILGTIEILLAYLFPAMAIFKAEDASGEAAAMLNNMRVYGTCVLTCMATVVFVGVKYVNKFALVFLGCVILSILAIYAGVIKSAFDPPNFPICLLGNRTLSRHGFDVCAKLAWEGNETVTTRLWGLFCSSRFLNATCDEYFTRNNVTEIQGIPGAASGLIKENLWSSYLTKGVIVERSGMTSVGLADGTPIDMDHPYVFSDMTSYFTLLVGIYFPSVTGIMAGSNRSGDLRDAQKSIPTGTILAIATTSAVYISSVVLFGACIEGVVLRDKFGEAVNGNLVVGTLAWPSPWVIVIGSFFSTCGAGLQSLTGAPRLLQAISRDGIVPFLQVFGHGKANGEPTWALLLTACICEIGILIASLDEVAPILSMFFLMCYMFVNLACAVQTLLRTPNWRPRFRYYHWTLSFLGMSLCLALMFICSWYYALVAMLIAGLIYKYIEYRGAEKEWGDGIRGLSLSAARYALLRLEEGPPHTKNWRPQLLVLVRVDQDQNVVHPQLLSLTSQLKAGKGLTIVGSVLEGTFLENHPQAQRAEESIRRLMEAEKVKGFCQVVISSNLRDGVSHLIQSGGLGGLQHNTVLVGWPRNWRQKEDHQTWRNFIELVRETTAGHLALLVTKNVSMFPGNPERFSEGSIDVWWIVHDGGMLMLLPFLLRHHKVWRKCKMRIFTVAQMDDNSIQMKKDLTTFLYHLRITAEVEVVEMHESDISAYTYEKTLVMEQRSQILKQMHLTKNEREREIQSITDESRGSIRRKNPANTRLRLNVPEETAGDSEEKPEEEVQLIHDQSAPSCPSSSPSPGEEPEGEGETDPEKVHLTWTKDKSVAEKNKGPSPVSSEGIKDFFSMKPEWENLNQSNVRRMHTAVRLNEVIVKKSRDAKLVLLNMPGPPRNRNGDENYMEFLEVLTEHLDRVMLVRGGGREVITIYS
V-ATPase pHluor: yeast V-ATPase proton transport regulation by pHLuorin; S. cerevisiae, pHLuorin cytosolic pH fluorescence; response, % at 10 µM; 350,000 compounds, 0.37% hits; in the data active = response mostly above about 7.3%, no sharp cut-off; inactive = mostly below about 5.4%; note: actives read high
ABCB6 inh MLPCN: inhibitors of human ABC transporter ABCB6 | Q9NP58 | K562-ABCB6 porphyrin accumulation, flow cytometry, 1 h; hits give low values | fluorescence ratio to DMSO, % at 10 µM | 360,000 compounds, 0.19% hits | AID 602162;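 active = fluorescence ratio to DMSO below 75%, the collection mean minus 3 SD; inconclusive = too few cells collected in the well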;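 note: signal is porphyrin accumulated inside mitochondria; lower ratio means ABCB6 inhibition with less porphyrin fluorescence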
Dynein transport: blocks dynein driven cargo transport along microtubules; z-score, hits read low; 3617.4 mouse cells, GR-EGFP nuclear translocation imaging; test concentration mostly 20 µM; stimulated with dexamethasone, 1 µM; hits give low values; AID 1381; 220,000 compounds, 0.47% hits;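 active = plate z-score of nuclear minus cytoplasmic receptor signal below a set negative limit, without overly bright fluorescence or cell loss, cut at about -3.5 in these data, passing the limit was not always enough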;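 note: z-score of nuclear minus cytoplasmic ring GR-EGFP intensity difference per well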
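Medium: Induction medium lacking tetracycline, stripped serum | Probe or stimulus: 1.0 µM final dexamethasone stimulus | Schedule: 48 h induction, then 1 h compound, then 30 min agonist, 37 °C | Signal: Automated 10x imaging of fixed Hoechst-stained cells | Evaluation: Per-cell GR-EGFP intensity, nucleus versus surrounding cytoplasmic ring, well-averaged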
p-CIP stab down: compounds decreasing mouse p/CIP protein stability | 290,000 compounds, 0.01% hits | decrease of EGFP signal, % at 10 µM | Q05BA5 | AID 1984 | F442A p/CIP-EGFP cells, EGFP fluorescence, 16 h;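 active = EGFP signal decrease of at least 30% at 10 µM or well 3 SD below plate mean, unless failing retest; inactive = the rest, including hits failing retest or dose response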
KCC2 secondary: confirmation of human KCC2 transport modulators; shares compounds with KCC2 mod; HEK293-KCC2, thallium flux, FluoZin2 fluorescence; hits give high values; normalised thallium flux (F/F0 slope) at 10 µM; 3,700 compounds, 15% hits; AID 1713;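 active = thallium flux slope above the same plate's solvent-only control mean plus 3 SD; inconclusive = the two replicate wells disagree; inactive = no significant difference from solvent-only control wells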
KCC2 bumet counter: thallium flux persisting under bumetanide in KCC2 cells, counter-screen secondary assay; shares compounds with KCC2 mod; HEK293-KCC2 + bumetanide/ouabain, thallium flux FluoZin2; hits give high values; 3,700 compounds, 49% hits; normalized thallium flux at 10 µM;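 active = thallium entry rate above the same plate's blocked-transporter control wells by more than 3 SD; inconclusive = the two repeat wells disagree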;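 note: raw slope of fluorescence over initial fluorescence between 10 and 20 s after thallium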
KCC2 secondary2: confirmation of human KCC2 transport modulators; HEK293-KCC2, thallium flux FluoZin2 fluorescence; actives lie on both sides; F/F0 rise rate, 10–20 s post-thallium; shares compounds with KCC2 mod; AID 1715; normalized thallium flux at 10 µM; 3,700 compounds, 23% hits;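 active = thallium flux slope more than 3 SD above or below the plate's solvent-only control mean, mostly below; inconclusive = the two repeat wells disagreed; inactive = no significant shift from solvent-only controls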
HEK293 Tl flux: acts in parental HEK cells, KCC2 counter-screen; shares compounds with KCC2 mod; HEK293 parental cells, thallium flux FluoZin2, ouabain; baseline-ratio fluorescence slope, 10–20 s after thallium; thallium flux rate (normalised fluorescence) at 10 µM; 3,700 compounds, 46% hits; AID 1716;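 active = thallium flux rate significantly above the same plate's solvent-only control wells, beyond their mean plus 3 SD; inconclusive = the two replicate wells gave conflicting results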
KCC2 retest ouab: KCC2 (human) modulation, ouabain retest; shares compounds with KCC2 mod; HEK293-KCC2, thallium flux FluoZin2 fluorescence; bidirectional: low = inhibitor, high = activator; raw Tl+ flux slope (below DMSO = inhibition, above = activation) at 10 µM; 3,700 compounds, 48% hits;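 active = thallium flux slope beyond 3 SD from same-plate DMSO control mean in most replicates, usually higher, sometimes lower; inconclusive = repeat tests gave conflicting results; inactive = no significant difference from controls in most replicates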;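 note: slope of initial-normalized fluorescence between seconds 10 and 20 after thallium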
HEK293 Tl flux2: acts in parental HEK cells, second KCC2 counter-screen; shares compounds with KCC2 mod; HEK293 parental, thallium flux FluoZin-2 fluorescence slope; thallium flux slope at 10 µM; 3,700 compounds, 33% hits;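 active = thallium flux slope above the same plate's solvent-control mean plus 3 SD in both duplicate wells; inconclusive = duplicate wells that disagreed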;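 note: run without ouabain in cells lacking the KCC2 cotransporter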
Hits are given with their value; – = inactive; ? = inconclusive; · = no result given. Shown is part of a subset that was picked to be rich in hits.

SMILES | KCC2 mod | V-ATPase pHluor | ABCB6 inh MLPCN | Dynein transport | p-CIP stab down | KCC2 secondary | KCC2 bumet counter | KCC2 secondary2 | HEK293 Tl flux | KCC2 retest ouab | HEK293 Tl flux2
Cc1c(-c2ccccc2)oc2c(C(=O)OCC(=O)Nc3ccc(C(N)=O)cc3)cccc2c1=O | -4.97 | – | – | – | – | – | – | – | ? | 0.0164 | –
C=CCN1C(c2ccc(OCC)cc2)=CS/C1=C(\C#N)c1nnc2n1CCCCC2 | -5.8 | – | – | – | – | – | – | 0.02 | 0.0061 | 0.011 | –
CCOC(=O)c1ccccc1NC(=O)C1COc2ccccc2O1 (stereo not given) | -5.2 | – | – | – | – | – | – | – | – | – | –
O=C(CCS(=O)(=O)c1ccc(Br)s1)NC1CCCC1 | · | – | – | – | – | – | – | – | – | – | –
COc1ccc(S(=O)(=O)N2CCCCC2)cc1NC(=O)c1ccc(CS(C)(=O)=O)cc1 | · | – | – | · | · | · | · | · | · | · | ·
COc1ccc(CN(C(=O)c2ccc(-c3ccccc3)[nH]2)C(C(=O)NC(C)(C)C)c2ccncc2)cc1 (stereo not given) | -4.9 | – | – | – | – | – | – | ? | – | 0.016 | –
CN(C)CCCNc1ccc(S(N)(=O)=O)cc1[N+](=O)[O-] | 2.8 | – | – | – | – | – | – | – | – | – | –
Cc1cccc(N=C2NN=C(c3ccccc3F)CS2)c1C | 11 | – | – | – | – | – | 0.013 | – | 0.018 | 0.026 | ?
Cc1ccc(-n2cc(-c3ccc([N+](=O)[O-])cc3)[nH]c2=S)c(C)c1 | 25.7 | – | – | – | – | ? | 0.099 | 0.0771 | 0.0864 | 0.0805 | 0.0547
Cc1cc(C)cc(OCC(=O)N/N=C/c2ccccn2)c1 | – | – | – | – | – | · | · | · | · | · | ·
O=C(NNc1nc(-c2ccccc2)cs1)c1cccs1 | -3.8 | – | – | – | – | – | – | 0.026 | – | 0.015 | –
Cn1c(SCC(=O)O)nnc1-c1ccc(NC(=O)c2ccc(Cl)c(Cl)c2)cc1 | – | – | – | – | – | · | · | · | · | · | ·
CCN(C(=O)COC(=O)c1ccc(C=O)cc1)c1c(N)n(Cc2ccccc2)c(=O)[nH]c1=O | · | – | – | · | · | · | · | · | · | · | ·
COc1ccc(OCC(=O)NNC(=O)C(=O)Nc2ccccc2)cc1 | · | – | – | · | · | · | · | · | · | · | ·
CCn1c(=S)[nH]c2ccccc21 | – | – | – | – | – | · | · | · | · | · | ·
CCOC(=O)N1CCN(C(=O)C[C@@H]2C[C@@]3(C(=O)OCC)CCC=C3N(Cc3ccco3)C2=O)CC1 | · | · | – | · | · | · | · | · | · | · | ·
CCN(CC)CCCn1c(=S)[nH]c2cc(Cl)ccc2c1=O | · | – | – | – | – | · | · | · | · | · | ·
CC(C)C[C@@H]1Cc2[nH][nH]c(=O)c2[C@H](C(C)C)O1 | · | · | – | · | · | · | · | · | · | · | ·
CC(C)c1ccc(CNC(=O)C(=O)Nc2nccs2)cc1 | 12 | – | – | – | – | ? | 0.019 | – | 0.019 | ? | 0.016
O=C(O)c1cccc2c(-c3ccccc3)c(-c3ccccc3)[nH]c12 | 8.6 | – | – | – | – | – | 0.023 | – | ? | ? | –
COCCCn1cc(CN2CC(N3CCN(C)CC3)CS2(=O)=O)nn1 (stereo not given) | · | · | – | · | · | · | · | · | · | · | ·
CN(C)S(=O)(=O)c1ccc(C(=O)Nc2ccccc2F)cc1 | · | – | – | – | – | · | · | · | · | · | ·
O=C(c1cnc(Cl)c(Cl)c1)N1CCN(S(=O)(=O)c2ccc3ccccc3c2)CC1 | · | – | – | · | · | · | · | · | · | · | ·
CCNC(=O)C1CCCN1C(=O)C(CCCN=C(N)N)NC(=O)C(CC(C)C)NC(=O)C(Cc1cn(Cc2ccccc2)cn1)NC(=O)C(Cc1ccc(O)cc1)NC(=O)C(CO)NC(=O)C(Cc1c[nH]c2ccccc12)NC(=O)C(Cc1cnc[nH]1)NC(=O)C1CCC(=O)N1 (stereo not given) | · | · | – | · | – | · | · | · | · | · | ·
C=CCN1C(=O)/C(=C/c2ccc(OC(C)=O)c(OCC)c2[N+](=O)[O-])SC1=S | -3.4 | – | – | – | – | 0.0058 | – | – | 0.005 | ? | –
SMILES | KCC2 mod | V-ATPase pHluor | ABCB6 inh MLPCN | Dynein transport | p-CIP stab down | KCC2 secondary | KCC2 bumet counter | KCC2 secondary2 | HEK293 Tl flux | KCC2 retest ouab | HEK293 Tl flux2
COc1ccc(C(=O)NC(=S)NCc2ccco2)cc1 | 6.8 | – | – | – | – | – | 0.0151 | – | ? | ? | –
CCOC(=O)c1sc2ncnc(OC)c2c1C | · | – | – | – | – | · | · | · | · | · | ·
O=S(=O)(Nc1ccccc1-c1ccccc1)c1ccccc1 | · | – | – | · | · | · | · | · | · | · | ·
COc1ccc(OC)c(-n2nnnc2SCC(=O)NCCc2ccccc2)c1 | · | · | – | – | – | – | – | ? | – | – | –
C=CCNC(=S)N/N=C/c1ccc(C)cc1C | 5.2 | – | – | – | – | – | 0.041 | – | 0.018 | ? | ?
CC1(C(=O)NS(=O)(=O)c2ccc(Cl)s2)CCN1C(=O)C1(c2ccccc2)CCCC1 (stereo not given) | · | · | – | · | · | · | · | · | · | · | ·
COCCCn1c(SCC(=O)NC2CCS(=O)(=O)C2)nnc1-c1ccc(Cl)cc1 (stereo not given) | · | – | – | · | · | · | · | · | · | · | ·
Cc1ccccc1-n1nnnc1SC(C)C(=O)NC1CCCc2ccccc21 (stereo not given) | -3.5 | – | – | – | – | – | – | – | – | 0.017 | –
CCc1ccc(/C=N\NC(=O)c2ccc(Br)o2)s1 | 6.01 | – | – | – | – | – | 0.022 | – | 0.0215 | – | 0.0122
COc1ccccc1N1C[C@@H]2C[C@@H](c3ccco3)N3CCC[C@@]23C1=O | – | – | – | – | – | · | · | · | · | · | ·
Cc1nn2c([nH]c(=O)c3ccccc32)c1C=O | 3.4 | – | – | – | – | – | 0.01 | – | ? | ? | –
COCCCN1C(=O)C(CC(=O)NCCCN(C)C)CC(C(=O)N(C(C)C)C(C)C)=C1C (stereo not given) | · | · | – | · | · | · | · | · | · | · | ·
Cc1ccc(/C=N/NC(=O)Cc2ccc(O)cc2)s1 | · | – | – | · | – | · | · | · | · | · | ·
Cc1ccc(S(=O)(=O)Nc2ccccc2C(=O)Nc2nc(-c3ccc(F)cc3)cs2)cc1 | – | – | – | – | – | · | · | · | · | · | ·
O=C(N/N=C/c1ccccn1)c1cc(-c2ccc(Cl)cc2)nc2ccccc12 | 7.5 | – | – | – | – | ? | 0.042 | – | 0.018 | – | ?
C=CCSc1n[nH]c2nc3c(c(=O)n12)C1(CCCC1)Cc1ccccc1-3 | · | – | – | – | – | – | ? | – | ? | – | –
Clc1ccccc1C(c1ccccc1)(c1ccccc1)n1ccnc1 | -4.27 | – | – | – | – | – | – | – | 0.00571 | – | –
